Drawing on the array DNA melting data of Ke et al. (doi:10.1101/2024.01.08.574731), this text covers folding enthalpy and Tm for 56 sequences.

Series [1] can be described thus: folding enthalpy; higher = less favourable; fluorescence melt of hairpins on a sequencing array, two-state fit. The conditions noted are these: sodium 0.088 M. In short, it runs like this: (§1)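 Hairpins were imaged by Cy3 fluorescence on a sequenced MiSeq flow cell with annealed Cy3 and quencher oligos, in 50 mM Na-HEPES pH 8.0, 25 mM NaCl, in 2.5 °C steps up to 60 °C. Bootstrapped two-state fits of normalised signals gave melting temperature and folding enthalpy. Four replicates were combined by inverse variance, and fitted temperatures were raised by 9.35 °C to match UV melts.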

A short description of series [2]: melting temperature; fluorescence melt of hairpins on a sequencing array, two-state fit, raised by 9.35 °C to match UV melts. The conditions noted are these: sodium 0.088 M. Put shortly: as §1

For GACTGTACGAAAGTAGTC (((..(((....)))))), the folding enthalpy in series [1] was -28.8 kcal/mol. In addition, the Tm in series [2] was found to be 36.9 °C.

As to GATCTCGATAGAGATC ((((((....)))))), in series [1], the folding enthalpy was -36 kcal/mol. For the same sequence, in series [2], the Tm stood at 66.8 °C.

On to GGAAGTGCGAAAGCATCC (((..(((....)))))), for which, in series [1], the folding enthalpy is -10.6 kcal/mol. Further, the Tm in series [2] turned out to be 31.3 °C.

For the sequence GATCGGACTTCCGATC ((((((....)))))), the folding enthalpy in series [1] was -42.3 kcal/mol. Moreover, the Tm in series [2] stood at 57.2 °C.

On to GATCATGTGAATGATC ((((((....)))))), for which, in series [1], the folding enthalpy is -39.3 kcal/mol. In series [2], the Tm amounted to 54.6 °C.

GTGAGCGAAAGCTTCCAC ((((((....)))..))): the folding enthalpy in series [1] is -15.2 kcal/mol. Further, the Tm in series [2] worked out at 28.7 °C.

Consider GGATCTACGAAAGTATCC (((..(((....)))))), for which the folding enthalpy in series [1] was -11.3 kcal/mol. Moreover, the Tm in series [2] was determined as 32.9 °C.

Take GTAGACGAAAGTCCTAC ((((((....))).))): the folding enthalpy in series [1] is -19.7 kcal/mol. Moreover, the Tm in series [2] turned out to be 36.4 °C.

On to GATCGTAAAACGATC ((((((...)))))), for which, in series [1], the folding enthalpy is -36.7 kcal/mol. Further, the Tm in series [2] is 54.4 °C.

Turning to GCCACTGGAAACAGCGAC (.(.(((....))).).), the folding enthalpy in series [1] is -13.9 kcal/mol. Besides, the Tm in series [2] came out at 26 °C.

Take GCGGCTACCCGC ((((....)))): the folding enthalpy in series [1] was -22.2 kcal/mol. Moreover, the Tm in series [2] was 55.7 °C.

For GATCTAAATTTAGATC ((((((....)))))), the folding enthalpy in series [1] was -32.3 kcal/mol. The Tm in series [2] was determined as 44.3 °C.

Consider GATCGATATCTCGATC ((((((....)))))), for which the folding enthalpy in series [1] was -36 kcal/mol. Moreover, in series [2], the Tm came out at 51 °C.

Consider GATCCCACTCGGGATC ((((((....)))))), for which the folding enthalpy in series [1] is -38.1 kcal/mol. In addition, the Tm in series [2] amounted to 61.8 °C.

As for GATGGCGGAAACGCTATC (((.(((....))).))), the folding enthalpy in series [1] was -27.2 kcal/mol. The Tm in series [2] came to 52 °C.

On to GATCCAGGTCTGGATC ((((((....)))))), for which, in series [1], the folding enthalpy was -37.4 kcal/mol. Further, the Tm in series [2] was determined as 55 °C.

Turning to GCTCGGCGAAAGCCGCGC ((.((((....)))).)), the folding enthalpy in series [1] was -18.5 kcal/mol. The Tm in series [2] was determined as 65.1 °C.

With GCCAGCCGAAAGGCCGGC (((.(((....))).))), the folding enthalpy in series [1] was -27.4 kcal/mol. In addition, the Tm in series [2] was 68.4 °C.

Regarding GCGGGGCGAAAGCCATGC ((..(((....)))..)), the folding enthalpy in series [1] was -27.7 kcal/mol. Moreover, the Tm in series [2] worked out at 62.4 °C.

Turning to GTGAGATCGAAAGATCAC (((..(((....)))))), the folding enthalpy in series [1] is -17.6 kcal/mol. Also, the Tm in series [2] is 45.6 °C.

Regarding GATCATCACGATGATC ((((((....)))))), the folding enthalpy in series [1] was -42.6 kcal/mol. In addition, the Tm in series [2] was found to be 51.8 °C.

In the case of GCTACGGGAAACCGCAAC (.(.(((....))).).), the folding enthalpy in series [1] is -9.56 kcal/mol. Moreover, the Tm in series [2] came out at 24.1 °C.

As to GATCTTACGAAGATC ((((((...)))))), the folding enthalpy in series [1] was -34.6 kcal/mol. Further, the Tm in series [2] amounted to 42.9 °C.

Consider GTCCACGGAAACGCGGAC ((((.((....)).)))), for which the folding enthalpy in series [1] was -45.8 kcal/mol. The Tm in series [2] turned out to be 53.8 °C.

For TTCGTGAAAACGAA (((((....))))), the folding enthalpy in series [1] is -20.2 kcal/mol. Besides, in series [2], the Tm came out at 46.4 °C.

GCACACGAAAGTGTTGC ((((((....))).))): the folding enthalpy in series [1] was -32.5 kcal/mol. Also, the Tm in series [2] amounted to 53.8 °C.

With GCGAGCGCTCGC ((((....)))), the folding enthalpy in series [1] was -46.8 kcal/mol. Moreover, in series [2], the Tm came to 65 °C.

Take GCATATCCGAAAGGATGC (((..(((....)))))): in series [1], the folding enthalpy was -15.2 kcal/mol. Besides, the Tm in series [2] was 43.5 °C.

With GGTAGCCGAAAGGCGACC (((.(((....))).))), the folding enthalpy in series [1] is -24.5 kcal/mol. For the same sequence, the Tm in series [2] amounted to 66.9 °C.

With GGCAATCCGAAAGGAGCC (((..(((....)))))), the folding enthalpy in series [1] is -23.4 kcal/mol. Besides, the Tm in series [2] turned out to be 46.9 °C.

Regarding GTGGCCGAAAGGCGCCAC ((((((....)))..))), the folding enthalpy in series [1] was -13.7 kcal/mol. Also, the Tm in series [2] stood at 49 °C.

Turning to GCGATTGGAAACGATCGC (((((.(....).))))), in series [1], the folding enthalpy was -49 kcal/mol. Moreover, in series [2], the Tm turned out to be 56.4 °C.

For the sequence GGGTACGAAAGTAAGCCC ((((((....)))..))), the folding enthalpy in series [1] is -20.7 kcal/mol. Besides, the Tm in series [2] is 40.7 °C.

With GATCAATGTCTTGATC ((((((....)))))), in series [1], the folding enthalpy is -27.9 kcal/mol. In addition, the Tm in series [2] was 43.5 °C.

Consider GATCGTGACGACGATC ((((((....)))))), for which the folding enthalpy in series [1] was -39.2 kcal/mol. In addition, in series [2], the Tm was determined as 56.8 °C.

As for GACGACGGAAACGTCACC (..((((....))))..), in series [1], the folding enthalpy was -11.5 kcal/mol. Moreover, the Tm in series [2] was 35.4 °C.

For GTGACTACGAAAGTACAC (((..(((....)))))), the folding enthalpy in series [1] is -6.75 kcal/mol. For the same sequence, the Tm in series [2] amounted to 29.3 °C.

Take GAGTAAACGAAAGTTCTC (((..(((....)))))): in series [1], the folding enthalpy was -13.9 kcal/mol. Moreover, in series [2], the Tm turned out to be 30.1 °C.

Regarding GCTGGTACGAAAGTAAGC (((..(((....)))))), the folding enthalpy in series [1] was -16.2 kcal/mol. For the same sequence, the Tm in series [2] came out at 34.2 °C.

For GATCCCGTGGGGGATC ((((((....)))))), the folding enthalpy in series [1] was -31.9 kcal/mol. The Tm in series [2] was found to be 60 °C.

For the sequence ATCATGAAAATGAT (((((....))))), the folding enthalpy in series [1] was -13.8 kcal/mol. In addition, in series [2], the Tm turned out to be 38.5 °C.

Regarding GCGCGACGAAAGTCTCGC (((.(((....))).))), the folding enthalpy in series [1] was -34.3 kcal/mol. In series [2], the Tm came out at 60.6 °C.

GTTGAGCGAAAGCTAAAC (((.(((....))).))): in series [1], the folding enthalpy was -26.5 kcal/mol. Also, the Tm in series [2] was 48 °C.

As to GTAGACGAAAGTCAGTAC ((((((....)))..))), the folding enthalpy in series [1] was -9.2 kcal/mol. Also, the Tm in series [2] was 28.6 °C.

Consider GATCGATCGATCGATC ((((((....)))))), for which the folding enthalpy in series [1] was -57.6 kcal/mol. The Tm in series [2] worked out at 57.1 °C.

Consider GGGGTCGAAAGACCTCCC ((((((....)))..))), for which the folding enthalpy in series [1] was -11.7 kcal/mol. Besides, the Tm in series [2] is 51.4 °C.

For the sequence GAGAGGCGAAAGCCACTC (((.(((....))).))), the folding enthalpy in series [1] is -20.6 kcal/mol. The Tm in series [2] stood at 53.3 °C.

Consider GATTGCGCGAAAGCGATC (((..(((....)))))), for which the folding enthalpy in series [1] is -9.1 kcal/mol. In series [2], the Tm was 32 °C.

For the sequence CGTGCGGAAACGCGAACG ((((((....)))..))), the folding enthalpy in series [1] is -23.3 kcal/mol. The Tm in series [2] was 47.6 °C.

GGAACCCCGAAAGGGTCC (((..(((....)))))): the folding enthalpy in series [1] is -15.5 kcal/mol. Further, the Tm in series [2] is 45.9 °C.

Consider GTAATGCGAAAGCAATAC (((.(((....))).))), for which, in series [1], the folding enthalpy is -20 kcal/mol. Moreover, the Tm in series [2] is 44.6 °C.

On to GCCACCGAAAGGTGTGGC ((((((....)))..))), for which the folding enthalpy in series [1] was -17.5 kcal/mol. The Tm in series [2] was 58.2 °C.

Consider GTGAAGTCGAAAGACCAC (((..(((....)))))), for which the folding enthalpy in series [1] was -23.9 kcal/mol. The Tm in series [2] is 38.3 °C.

GTAAAGCGAAAGCTATAC (((.(((....))).))): the folding enthalpy in series [1] is -15.6 kcal/mol. For the same sequence, in series [2], the Tm is 41.3 °C.

Regarding GCGAGGCTTCGC ((((....)))), the folding enthalpy in series [1] was -17.9 kcal/mol. For the same sequence, the Tm in series [2] stood at 66.7 °C.

For the sequence GAACGCGAAAGCGAGTTC ((((((....)))..))), the folding enthalpy in series [1] is -14.8 kcal/mol. In series [2], the Tm was determined as 43.1 °C.
